Experimental data: PubChem BioAssay AID504469 (NMMLSC, 2011)
Values belong to the compound of their own block, whether it stands above or below them. Calls of active or inactive are those of the source.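 Rule for the calls: active = compounds whose fitted GFP dose response EC50 is at or below 33 microM; inactive = the rest.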

Legend:
[1] = yeast TOR reporter LAP4-GFP level changes – cell-based, KU SAR set 2, flow cytometry, SAR follow-up (AID 504469); conditions: S. cerevisiae LAP4-GFP strain, flow cytometry fluorescence, 3 h
Summary of the method: (§1)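 Medium: synthetic complete yeast growth medium. Material: Saccharomyces cerevisiae strain carrying LAP4-GFP fusion protein. Input: cells at 0.2 OD600. Measure: EC50 of background-corrected GFP signal. Timing: compound exposure 3 h at 30 °C with rotation. Technique: flow cytometry of GFP, median fluorescence bead-calibrated to kMESF. Doses: compound dose-response series.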

[2] = test system: S. cerevisiae LAP4-GFP strain, flow cytometry fluorescence, 3 h; test: as above
Summary of the method: as §1

SMILES: CNc1nc(N)c([N+](=O)[O-])c(Nc2ccccc2F)n1
GFP fluorescence (kMESF) ([1]; at 100 µM (top of the series)): 6.21 kMESF (inactive)

SMILES: Cc1cc(Nc2cc(-c3ccccc3)nc(NCc3ccccc3)n2)n[nH]1
GFP fluorescence (kMESF) ([1]; at 300 µM (top of the series)): 4.41 kMESF (inactive)

SMILES: CCOC(=O)c1c(N)nc(NC)nc1Nc1cccc(F)c1
GFP fluorescence (kMESF) ([1]; at 300 µM (top of the series)): 4.41 kMESF (inactive)

SMILES: CNc1nc(N)cc(Oc2cccc(Cl)c2)n1
GFP fluorescence (kMESF) ([1]; at 300 µM (top of the series)): 4.73 kMESF (inactive)

SMILES: Cc1cc(Nc2cc(Nc3ccccc3)nc(NCc3ccccc3)n2)n[nH]1
GFP fluorescence (kMESF) ([1]; at 300 µM (top of the series)): 4.28 kMESF (inactive)

SMILES: CNc1nc(N)cc(Nc2ccccc2F)n1
GFP fluorescence (kMESF) ([1]; at 300 µM (top of the series)): 4.66 kMESF (inactive)

SMILES: O=[N+]([O-])c1c(NC2CCCCC2)nc(NCc2ccccc2)nc1N1CCOCC1
GFP fluorescence (kMESF) ([1]; at 300 µM (top of the series)): 4.34 kMESF (inactive)

SMILES: COc1cccc(-c2cc(Nc3cc(C)[nH]n3)nc(NCc3ccccc3)n2)c1
GFP fluorescence (kMESF) ([1]; at 300 µM (top of the series)): 4.54 kMESF (inactive)

SMILES: CNc1nc(NC2CCCCC2)c([N+](=O)[O-])c(N2CCOCC2)n1
GFP fluorescence (kMESF) ([1]; at 100 µM (top of the series)): 6.42 kMESF (inactive)

SMILES: COc1ccccc1-c1cc(Nc2cc(C)[nH]n2)nc(NCc2ccccc2)n1
GFP fluorescence (kMESF) ([1]; at 300 µM (top of the series)): 4.66 kMESF (inactive)

EC50 [2]: 101 µM (inactive)
SMILES: CNc1nc(N)cc(Nc2cccc(Cl)c2)n1

SMILES: CNc1nc(N)c([N+](=O)[O-])c(Nc2cccc(Oc3ccccc3)c2)n1
GFP fluorescence (kMESF) ([1]; at 100 µM (top of the series)): 6.57 kMESF (inactive)

SMILES: CNc1nc(N)c([N+](=O)[O-])c(Nc2ccccc2Br)n1
GFP fluorescence (kMESF) ([1]; at 100 µM (top of the series)): 6.28 kMESF (inactive)

SMILES: CNc1nc(N)c([N+](=O)[O-])c(Nc2cccc(Br)c2)n1
GFP fluorescence (kMESF) ([1]; at 100 µM (top of the series)): 6.21 kMESF (inactive)

SMILES: COC(=O)c1cccc(-c2cc(Nc3cc(C)[nH]n3)nc(NCc3ccccc3)n2)c1
GFP fluorescence (kMESF) ([1]; at 300 µM (top of the series)): 4.28 kMESF (inactive)

SMILES: CCNc1nc(NC2CCCCC2)c([N+](=O)[O-])c(N2CCOCC2)n1
GFP fluorescence (kMESF) ([1]; at 100 µM (top of the series)): 6.5 kMESF (inactive)

SMILES: CNc1nc(N)c([N+](=O)[O-])c(Nc2cccc(OC)c2)n1
GFP fluorescence (kMESF) ([1]; at 100 µM (top of the series)): 6.21 kMESF (inactive)

EC50 [2]: 80.9 µM (inactive)
SMILES: CNc1nc(N)c(C(=O)c2ccc(C)c(C)c2)c(Nc2cccc(Cl)c2)n1

SMILES: CNc1nc(NC)c([N+](=O)[O-])c(Nc2cccc(Cl)c2)n1
GFP fluorescence (kMESF) ([1]; at 100 µM (top of the series)): 6.28 kMESF (inactive)

SMILES: CCNc1nc(N)c([N+](=O)[O-])c(Nc2cccc(Cl)c2)n1
GFP fluorescence (kMESF) ([1]; at 100 µM (top of the series)): 6.21 kMESF (inactive)
